In brackets after ≈: the same amount, converted by molar mass.
Experiments:
Assay type in all cases: functional
Enterococcus faecalis [1] = experiment: Antibacterial activity against Enterococcus faecalis 14-1 after 18 to 24 hrs by two-fold serial dilution method
In short: (§1)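 Twofold serial dilution in agar media against Gram-positive and Gram-negative strains. Plates incubated at 35 °C for 18–24 h. MIC read as the lowest compound concentration giving complete inhibition of bacterial growth.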

Escherichia coli [2] = experiment: Antibacterial activity against extended-spectrum beta-lactamase producing Escherichia coli 14-2 after 18 to 24 hrs by two-fold serial dilution method; in short: as §1
Staphylococcus aureus [3] = experiment: Antibacterial activity against Staphylococcus aureus CMCC 26003 after 18 to 24 hrs by two-fold serial dilution method; in short: as §1
[4] = system: Staphylococcus epidermidis; experiment: Antibacterial activity against methicillin-resistant Staphylococcus epidermidis 14-37 after 18 to 24 hrs by two-fold serial dilution method
In short: (§2)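 Agar media, standard twofold serial dilution. MIC is the lowest concentration giving complete inhibition of bacterial growth after incubation at 35 °C for 18–24 h. Ciprofloxacin and levofloxacin were run as comparators.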

[5] = system: Staphylococcus epidermidis; experiment: Antibacterial activity against methicillin-sensitive Staphylococcus epidermidis 14-2 after 18 to 24 hrs by two-fold serial dilution method; in short: as §1
Pseudomonas aeruginosa [6] = experiment: Antibacterial activity against Pseudomonas aeruginosa ATCC 27853 after 18 to 24 hrs by two-fold serial dilution method; in short: as §1
Enterococcus faecium [7] = experiment: Antibacterial activity against Enterococcus faecium 14-6 after 18 to 24 hrs by two-fold serial dilution method; in short: as §1
Klebsiella pneumoniae [8] = experiment: Antibacterial activity against Klebsiella pneumoniae 14-3 after 18 to 24 hrs by two-fold serial dilution method; in short: as §1
Escherichia coli [9] = experiment: Antibacterial activity against Escherichia coli 14-2 after 18 to 24 hrs by two-fold serial dilution method; in short: as §1
[10] = system: Staphylococcus epidermidis; experiment: Antibacterial activity against methicillin-resistant Staphylococcus epidermidis 14-39 after 18 to 24 hrs by two-fold serial dilution method; in short: as §2
[11] = system: Staphylococcus epidermidis; experiment: Antibacterial activity against methicillin-resistant Staphylococcus epidermidis 14-22 after 18 to 24 hrs by two-fold serial dilution method; in short: as §2
Klebsiella pneumoniae [12] = experiment: Antibacterial activity against extended-spectrum beta-lactamase producing Klebsiella pneumoniae 14-18 after 18 to 24 hrs by two-fold serial dilution method; in short: as §1
Pseudomonas aeruginosa [13] = experiment: Antibacterial activity against Pseudomonas aeruginosa 14-15 after 18 to 24 hrs by two-fold serial dilution method; in short: as §1
Staphylococcus aureus [14] = experiment: Antibacterial activity against methicillin-resistant Staphylococcus aureus 14-5 after 18 to 24 hrs by two-fold serial dilution method; in short: as §2
Pseudomonas aeruginosa [15] = experiment: Antibacterial activity against Pseudomonas aeruginosa 14-16 after 18 to 24 hrs by two-fold serial dilution method; in short: as §1
Staphylococcus aureus [16] = experiment: Antibacterial activity against methicillin-sensitive Staphylococcus aureus 14-4 after 18 to 24 hrs by two-fold serial dilution method; in short: as §1
Klebsiella pneumoniae [17] = experiment: Antibacterial activity against Klebsiella pneumoniae 14-2 after 18 to 24 hrs by two-fold serial dilution method; in short: as §1
Staphylococcus aureus [18] = experiment: Antibacterial activity against methicillin-sensitive Staphylococcus aureus 14-3 after 18 to 24 hrs by two-fold serial dilution method; in short: as §1
Enterococcus faecium [19] = experiment: Antibacterial activity against Enterococcus faecium 14-2 after 18 to 24 hrs by two-fold serial dilution method; in short: as §1
Staphylococcus aureus [20] = experiment: Antibacterial activity against methicillin-resistant Staphylococcus aureus 14-4 after 18 to 24 hrs by two-fold serial dilution method; in short: as §2
Enterococcus faecium [21] = experiment: Antibacterial activity against Enterococcus faecium 14-5 after 18 to 24 hrs by two-fold serial dilution method; in short: as §1
Escherichia coli [22] = experiment: Antibacterial activity against extended-spectrum beta-lactamase producing Escherichia coli 14-1 after 18 to 24 hrs by two-fold serial dilution method; in short: as §1
Staphylococcus aureus [23] = experiment: Antibacterial activity against methicillin-sensitive Staphylococcus aureus 14-1 after 18 to 24 hrs by two-fold serial dilution method; in short: as §1
Streptococcus pneumoniae = experiment: Antibacterial activity against methicillin-resistant Streptococcus pneumoniae ATCC 19615 after 18 to 24 hrs by two-fold serial dilution method; in short: as §2
Enterococcus faecalis [24] = experiment: Antibacterial activity against Enterococcus faecalis 14-2 after 18 to 24 hrs by two-fold serial dilution method; in short: as §1
Klebsiella pneumoniae [25] = experiment: Antibacterial activity against extended-spectrum beta-lactamase producing Klebsiella pneumoniae 14-19 after 18 to 24 hrs by two-fold serial dilution method; in short: as §1
[26] = system: Staphylococcus epidermidis; experiment: Antibacterial activity against methicillin-resistant Staphylococcus epidermidis 14-21 after 18 to 24 hrs by two-fold serial dilution method; in short: as §2
Pseudomonas aeruginosa [27] = experiment: Antibacterial activity against Pseudomonas aeruginosa 14-14 after 18 to 24 hrs by two-fold serial dilution method; in short: as §1
Escherichia coli [28] = experiment: Antibacterial activity against Escherichia coli ATCC 25922 after 18 to 24 hrs by two-fold serial dilution method; in short: as §1
Klebsiella pneumoniae [29] = experiment: Antibacterial activity against Klebsiella pneumoniae 14-4 after 18 to 24 hrs by two-fold serial dilution method; in short: as §1
Klebsiella pneumoniae [30] = experiment: Antibacterial activity against extended-spectrum beta-lactamase producing Klebsiella pneumoniae 14-17 after 18 to 24 hrs by two-fold serial dilution method; in short: as §1
Escherichia coli [31] = experiment: Antibacterial activity against Escherichia coli 14-1 after 18 to 24 hrs by two-fold serial dilution method; in short: as §1
Pseudomonas aeruginosa [32] = experiment: Antibacterial activity against Pseudomonas aeruginosa 14-9 after 18 to 24 hrs by two-fold serial dilution method; in short: as §1
Klebsiella pneumoniae [33] = experiment: Antibacterial activity against Klebsiella pneumoniae 14-1 after 18 to 24 hrs by two-fold serial dilution method; in short: as §1

SMILES	MIC (Enterococcus faecalis [1])	MIC (Escherichia coli [2])	MIC (Staphylococcus aureus [3])	MIC [4]	MIC [5]	MIC (Pseudomonas aeruginosa [6])	MIC (Enterococcus faecium [7])	MIC (Klebsiella pneumoniae [8])	MIC (Escherichia coli [9])	MIC [10]	MIC [11]	MIC (Klebsiella pneumoniae [12])	MIC (Pseudomonas aeruginosa [13])	MIC (Staphylococcus aureus [14])	MIC (Pseudomonas aeruginosa [15])	MIC (Staphylococcus aureus [16])	MIC (Klebsiella pneumoniae [17])	MIC (Staphylococcus aureus [18])	MIC (Enterococcus faecium [19])	MIC (Staphylococcus aureus [20])	other results
CC1(CNC2CC2)CN(c2nc3c(cc2F)c(=O)c(C(=O)O)cn3[C@@H]2C[C@@H]2F)C/C1=N/OCc1ccccc1 (stereo partly drawn)	64 µg/mL (≈ 119 µM)	> 64 µg/mL	0.125 µg/mL (≈ 0.233 µM)	16 µg/mL (≈ 29.8 µM)	64 µg/mL (≈ 119 µM)	64 µg/mL (≈ 119 µM)	32 µg/mL (≈ 59.5 µM)	64 µg/mL (≈ 119 µM)	> 64 µg/mL	32 µg/mL (≈ 59.5 µM)	16 µg/mL (≈ 29.8 µM)	64 µg/mL (≈ 119 µM)	64 µg/mL (≈ 119 µM)	16 µg/mL (≈ 29.8 µM)	64 µg/mL (≈ 119 µM)	8 µg/mL (≈ 14.9 µM)	64 µg/mL (≈ 119 µM)	2 µg/mL (≈ 3.72 µM)	16 µg/mL (≈ 29.8 µM)	16 µg/mL (≈ 29.8 µM)	MIC (Enterococcus faecium [21]): 32 µg/mL (≈ 59.5 µM); MIC (Escherichia coli [22]): 32 µg/mL (≈ 59.5 µM); MIC (Staphylococcus aureus [23]): 8 µg/mL (≈ 14.9 µM); MIC (Streptococcus pneumoniae): 1 µg/mL (≈ 1.86 µM); MIC (Enterococcus faecalis [24]): 2 µg/mL (≈ 3.72 µM); MIC (Klebsiella pneumoniae [25]): > 64 µg/mL; MIC [26]: 16 µg/mL (≈ 29.8 µM); MIC (Pseudomonas aeruginosa [27]): 64 µg/mL (≈ 119 µM); MIC (Escherichia coli [28]): 4 µg/mL (≈ 7.44 µM); MIC (Klebsiella pneumoniae [29]): > 64 µg/mL; MIC (Klebsiella pneumoniae [30]): 64 µg/mL (≈ 119 µM); MIC (Escherichia coli [31]): > 64 µg/mL; MIC (Pseudomonas aeruginosa [32]): 32 µg/mL (≈ 59.5 µM); MIC (Klebsiella pneumoniae [33]): 64 µg/mL (≈ 119 µM)
O=C(O)c1cn(C2CC2)c2nc(N3C/C(=N/OCc4ccccc4)C(CNC4CC4)C3)c(F)cc2c1=O (stereo not drawn)	64 µg/mL (≈ 127 µM)	> 128 µg/mL	< 0.008 µg/mL	16 µg/mL (≈ 31.6 µM)	64 µg/mL (≈ 127 µM)	64 µg/mL (≈ 127 µM)	8 µg/mL (≈ 15.8 µM)	128 µg/mL (≈ 253 µM)	> 128 µg/mL	32 µg/mL (≈ 63.3 µM)	16 µg/mL (≈ 31.6 µM)	128 µg/mL (≈ 253 µM)	128 µg/mL (≈ 253 µM)	16 µg/mL (≈ 31.6 µM)	64 µg/mL (≈ 127 µM)	8 µg/mL (≈ 15.8 µM)	64 µg/mL (≈ 127 µM)	4 µg/mL (≈ 7.91 µM)	16 µg/mL (≈ 31.6 µM)	> 128 µg/mL	MIC (Enterococcus faecium [21]): 32 µg/mL (≈ 63.3 µM); MIC (Escherichia coli [22]): 32 µg/mL (≈ 63.3 µM); MIC (Staphylococcus aureus [23]): 8 µg/mL (≈ 15.8 µM); MIC (Streptococcus pneumoniae): 8 µg/mL (≈ 15.8 µM); MIC (Enterococcus faecalis [24]): 1 µg/mL (≈ 1.98 µM); MIC (Klebsiella pneumoniae [25]): 128 µg/mL (≈ 253 µM); MIC [26]: 16 µg/mL (≈ 31.6 µM); MIC (Pseudomonas aeruginosa [27]): 64 µg/mL (≈ 127 µM); MIC (Escherichia coli [28]): 4 µg/mL (≈ 7.91 µM); MIC (Klebsiella pneumoniae [29]): > 128 µg/mL; MIC (Klebsiella pneumoniae [30]): 128 µg/mL (≈ 253 µM); MIC (Escherichia coli [31]): > 128 µg/mL; MIC (Pseudomonas aeruginosa [32]): 64 µg/mL (≈ 127 µM); MIC (Klebsiella pneumoniae [33]): 64 µg/mL (≈ 127 µM)

From ChEMBL document CHEMBL3734675, “Synthesis, antimycobacterial and antibacterial activity of fluoroquinolone derivatives containing an 3-alkoxyimino-4-(cyclopropylanimo)methylpyrrolidine moiety” (2015)
